Series [1] is described as follows: Half life in mouse liver microsomes. It counts as ADME, Microsome.
Series [2] is described as follows: Aqueous solubility of the compound at pH 6.8 by automated polarized light microscopy analysis. It counts as physicochemical. An outline of the steps: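 Aqueous solubility at pH 6.8, measured by precipitation from DMSO solution and reported in μg/mL.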
Series [3] concerns the target T1, Histamine H4 receptor (Homo sapiens, UniProt Q9H3N8). The series can be described thus: Displacement of [3H]histamine displacement from human recombinant histamine H4 receptor expressed in […] cells after 45 mins. It counts as cell-based, SK-N-MC.
The nature of series [4]: Half life in human liver microsomes. It counts as ADME, Microsome.
Series [5] deals with T1, Histamine H4 receptor. The series can be described thus: Displacement of [3H]histamine displacement from human histamine H4 receptor expressed in […] cells after 60 mins. It counts as cell-based, SK-N-MC. An outline of the steps:
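Affinity at the human H4 receptor, from displacement of [3H]histamine binding. Reported as pKi, the mean ± SEM of at least three independent determinations.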

In brackets after ≈: the same amount, converted by molar mass.

T1 sequence (Q9H3N8 whole entry): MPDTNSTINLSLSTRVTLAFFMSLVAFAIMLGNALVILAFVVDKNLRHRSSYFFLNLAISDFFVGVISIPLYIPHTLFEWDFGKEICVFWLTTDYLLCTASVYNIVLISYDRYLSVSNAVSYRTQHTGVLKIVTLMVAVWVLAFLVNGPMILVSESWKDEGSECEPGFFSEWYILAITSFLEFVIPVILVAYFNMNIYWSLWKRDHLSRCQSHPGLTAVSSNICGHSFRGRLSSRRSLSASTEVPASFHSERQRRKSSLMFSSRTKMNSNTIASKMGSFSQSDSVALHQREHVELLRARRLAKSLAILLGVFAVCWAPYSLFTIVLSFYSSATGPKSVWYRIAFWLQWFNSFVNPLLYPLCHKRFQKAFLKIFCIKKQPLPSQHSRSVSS

`CN1CCN(c2cc(-c3ccccc3)nc(N)n2)CC1`: the half-life was 4 min in series [1] and 43 min in series [4]. In series [2], this compound came in with a solubility of 61 µg/mL (≈ 226 µM). Moreover, at Histamine H4 receptor [3], the Ki is 0.00794 µM.

On Histamine H4 receptor [5], `CC(C)CNc1nccc(NCCN(C)c2cc(-c3cccc(Cl)c3)nc(N)n2)n1` showed a Ki of 0.0501 µM.

For the compound `CC(C)CNc1nccc(NCCN(C)c2cc(-c3ccccc3)nc(N)n2)n1`, the affinity at Histamine H4 receptor [5] corresponds to a Ki of 0.0316 µM.

`Nc1nc(Cl)cc(NCCNc2cc(-c3ccccc3)nc(N)n2)n1` had a Ki at Histamine H4 receptor [5] of 2.51 µM.

Compound `CN(CCNc1ccnc(N)n1)C(=O)c1cc2ccccc2[nH]1` gave a Ki at Histamine H4 receptor [5] of 10 µM.

The compound `CC(C)CNc1nccc(NCCNc2ccnc(N)n2)n1` showed a Ki at Histamine H4 receptor [5] of 0.0794 µM.

`CC(C)CNc1cc(NCCNc2cc(-c3ccccc3)nc(N)n2)nc(N)n1`: at Histamine H4 receptor [5], the Ki is 3.16 µM.

The compound `CC(C)CNc1nc(NCCNc2ccnc(N)n2)cc(-c2ccccc2)n1` had a Ki at Histamine H4 receptor [5] of 1.26 µM.

As for `CC(C)CCc1cc(NCCNc2ccnc(N)n2)nc(N)n1`, the half-life in series [1] is 18 min; in series [4] it was above 120 min. In addition, the solubility in series [2] was above 79 µg/mL. Moreover, the Ki at Histamine H4 receptor [5] is 0.0251 µM.

As for `Nc1nc(NCCNc2ccncn2)cc(-c2ccccc2)n1`, the affinity at Histamine H4 receptor [5] corresponds to a Ki of 2 µM.

The compound `CC(C)CCc1cc(NCCNc2cc(-c3ccccc3)nc(N)n2)nc(N)n1` gave a Ki at Histamine H4 receptor [5] of 0.398 µM.

Take `Nc1nc(NCCNc2cc(-c3ccccc3)nc(N)n2)cc(-c2ccccc2)n1`: affinity at Histamine H4 receptor [5] was put at a Ki of 1 µM.

With `CC(C)CNc1nccc(NCCNc2cc(-c3ccccc3)nc(N)n2)n1`, affinity on Histamine H4 receptor [5] was put at a Ki of 0.0794 µM.

On Histamine H4 receptor [5], `Nc1nccc(NCCNc2ccnc(N)n2)n1` had a Ki of 0.794 µM.

On to `CC(C)CNc1cc(N(C)CCNc2ccnc(N)n2)nc(N)n1`, for which the half-life in series [1] was determined as 23 min; in series [4], 101 min. The compound further yielded a solubility in series [2] above 84 µg/mL. The Ki at Histamine H4 receptor [5] was 0.0398 µM.

With `CN(CCNc1cc(-c2ccccc2)nc(N)n1)c1ccnc(N)n1`, the Ki at Histamine H4 receptor [5] is 0.0794 µM.

Take `Nc1nccc(NCCNc2cc(-c3cccc(Cl)c3)nc(N)n2)n1`: the figures for the half-life in series [1] and in series [4] were 9 min and 51 min, respectively. In series [2], this compound yielded a solubility above 76 µg/mL. This compound also gave a Ki at Histamine H4 receptor [5] of 0.00631 µM.

At Histamine H4 receptor [5], `Cc1nccc(NCCNc2cc(-c3ccccc3)nc(N)n2)n1` gave a Ki of 0.0398 µM.

`CC(C)CNc1cc(NCCNc2ccnc(N)n2)ncn1` had a Ki at Histamine H4 receptor [5] of 1 µM.

For the compound `CC(C)CCc1cc(N2CCN(C)CC2)nc(N)n1`, the figures for the half-life in series [1] and in series [4] were below 2 min and 61 min, respectively. In series [2], this compound returned a solubility above 62 µg/mL. Moreover, the Ki at Histamine H4 receptor [3] is 0.00316 µM.

Consider `CC(C)CNc1cc(N2CCN(C)CC2)nc(N)n1`, for which the half-life in series [1] is 4 min; in series [4] it was above 120 min. Besides, the solubility in series [2] is above 64 µg/mL. In addition, the Ki at Histamine H4 receptor [3] was 0.00316 µM.

On Histamine H4 receptor [5], `CC(C)CNc1cc(NCCNc2ccnc(N)n2)nc(N)n1` showed an inhibitory constant (Ki) of 0.0794 µM.

Regarding `CC(C)CCc1cc(N(C)CCNc2ccnc(N)n2)nc(N)n1`, the half-life in series [1] is 8 min; in series [4], 82 min. The compound also showed a solubility in series [2] above 83 µg/mL. The compound further had a Ki on Histamine H4 receptor [5] of 0.01 µM.

For `CC(C)CCc1cc(NCCNc2cc(Cl)nc(N)n2)nc(N)n1`, the affinity on Histamine H4 receptor [5], expressed as Ki, was 0.631 µM.

For `CN1CCN(C(=O)c2cc3cc(Cl)ccc3[nH]2)CC1` [JNJ-7777120], the half-life in series [1] was 2 min; in series [4], above 45 min. Moreover, the solubility in series [2] stood at 58 µg/mL (≈ 209 µM).

Regarding `CN(CCNc1ccnc(N)n1)c1cc(-c2ccccc2)nc(N)n1`, the Ki on Histamine H4 receptor [5] was 0.01 µM.

Regarding `CC(C)CNc1nccc(NCCNc2cc(-c3cccc(Cl)c3)nc(N)n2)n1`, the Ki on Histamine H4 receptor [5] was 0.0501 µM.

In the case of `CN1CCN(c2cc(-c3ccc(Cl)cc3)nc(N)n2)CC1`, on Histamine H4 receptor [3], the Ki is 0.00316 µM.

For `Nc1nccc(NCCNc2cc(-c3ccccc3)nc(N)n2)n1`, the Ki on Histamine H4 receptor [3] was 0.00794 µM.

As for `Nc1nccc(NCCNC(=O)c2cc3cc(Cl)ccc3[nH]2)n1`, the Ki at Histamine H4 receptor [5] was 0.316 µM.

At Histamine H4 receptor [5], `CN(CCNc1ccnc(N)n1)C(=O)c1cc2cc(Cl)ccc2[nH]1` showed a Ki of 3.16 µM.

With `CC(C)CNc1cc(NCCNc2cc(-c3ccccc3)nc(N)n2)ncn1`, the Ki at Histamine H4 receptor [5] was 0.501 µM.

`Nc1nccc(NCCNC(=O)c2cc3ccccc3[nH]2)n1`: on Histamine H4 receptor [5], the Ki is 1.26 µM.
